# Laboratory results reported in ChEMBL document CHEMBL1649558, “Antiviral activity of chloroquine against human coronavirus OC43 infection in newborn mice” (Antimicrob Agents Chemother, 2009).
# Assays:
# Human coronavirus OC43 [1] = experiment: Antiviral activity against Human coronavirus OC43 infected in human HRT18 cells after 4 days by qRT-PCR analysis; type: functional, cell-based; details: Betacoronavirus 1, HRT-18, 96 h
# Method in brief: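 HRT-18 cells were seeded and grown 4 days, then infected with 1 × 10⁶ HCoV-OC43 copies/ml in MEM with 2% FCS, with chloroquine at 0.032–500 μM. After 4 days at 37°C in 5% CO₂, viral RNA in the supernatant was quantified by qRT-PCR against a cRNA standard curve. EC50 is the concentration halving the viral RNA increase relative to untreated infected cells.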
# [2] = Cytotoxicity against human HRT18 cells after 4 days by MTS assay; type: cell-based, HRT-18
# Method in brief: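 HRT-18 cells grown in MEM with 10% fetal calf serum, 1% L-glutamine and 1.4% sodium bicarbonate were exposed to a range of compound concentrations for 4 days at 37°C, 5% CO₂. Viable cells were quantified by MTS reduction to formazan, read at 492 nm. CC50 is the concentration reducing viability by 50%.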
# [3] = Selectivity index, ratio of CC50 for human HRT18 cells to EC50 for Human coronavirus OC43 infected in human HRT18 cells; type: toxicity, cell-based; details: read-out: Ratio CC50/EC50
# Method in brief: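 Index = CC50/EC50. For the EC50, HRT-18 cells were seeded at 6 × 10⁴ per well and grown 4 days. They were then infected with 1 × 10⁶ OC43 copies/ml in 2% serum MEM with 0.032–500 μM compound for 4 days at 37°C. Supernatant RNA was measured by qRT-PCR against a cRNA standard curve. The CC50 came from the MTS viability assay at 4 days.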
# Human coronavirus OC43 [4] = experiment: Antiviral activity against Human coronavirus OC43 infected in human HRT18 cells assessed as decrease in viral load at 10 uM treated at the time of infection measured after 28 hrs by qRT-PCR analysis relative to control; type: functional
# Method in brief: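 Subconfluent HRT-18 monolayers were infected with 4 × 10⁷ HCoV-OC43 genome equivalents/ml, adsorbed 30 min, and washed five times with MEM. Chloroquine (10 μM) was added at infection or at later time points. Supernatant viral RNA was quantified by qRT-PCR at 28 h postinfection. Two independent experiments in duplicate; mean ± SEM.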
# Human coronavirus OC43 [5] = experiment: Antiviral activity against Human coronavirus OC43 infected in pregnant C57BL/6 mouse assessed as survival rate at 15 mg/kg, sc administered prepartum; type: functional; details: Betacoronavirus 1, sc, route subcutaneous
# Method in brief: (§1)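 Pregnant C57BL/6 dams were given chloroquine subcutaneously (200 μl; 1, 5 or 15 mg/kg) prepartum or postpartum; controls were untreated. Five-day-old pups were inoculated intracerebrally with 1 × 10³ HCoV-OC43 copies in 10 μl. Mortality was monitored daily, and survivors were followed for 60 days. Survival is surviving pups over total pups; curves were compared by log-rank test.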
# Human coronavirus OC43 [6] = experiment: Antiviral activity against Human coronavirus OC43 infected in pregnant C57BL/6 mouse assessed as survival rate at 15 mg/kg, sc administered postpartum; type: functional; details: Betacoronavirus 1, sc, route subcutaneous; method in brief: as §1
# Human coronavirus OC43 [7] = experiment: Antiviral activity against Human coronavirus OC43 infected in pregnant C57BL/6 mouse assessed as survival rate at 5 mg/kg, sc administered prepartum; type: functional; details: Betacoronavirus 1, sc, route subcutaneous; method in brief: as §1
# Human coronavirus OC43 [8] = experiment: Antiviral activity against Human coronavirus OC43 infected in pregnant C57BL/6 mouse assessed as survival rate at 5 mg/kg, sc administered postpartum; type: functional; details: Betacoronavirus 1, sc, route subcutaneous; method in brief: as §1
# Human coronavirus OC43 [9] = experiment: Antiviral activity against Human coronavirus OC43 infected in pregnant C57BL/6 mouse assessed as survival rate at 1 mg/kg, sc administered prepartum; type: functional; details: Betacoronavirus 1, sc, route subcutaneous; method in brief: as §1
# Human coronavirus OC43 [10] = experiment: Antiviral activity against Human coronavirus OC43 infected in pregnant C57BL/6 mouse assessed as survival rate at 1 mg/kg, sc administered postpartum; type: functional; details: Betacoronavirus 1, sc, route subcutaneous; method in brief: as §1
# Human coronavirus OC43 [11] = experiment: Antiviral activity against Human coronavirus OC43 infected in new born C57BL/6 mouse assessed as survival rate at 15 mg/kg, sc transfered via placenta after administration to pregnant mouse; type: functional; details: Betacoronavirus 1, sc, route subcutaneous
# Human coronavirus OC43 [12] = experiment: Antiviral activity against Human coronavirus OC43 infected in new born C57BL/6 mouse assessed as survival rate at 15 mg/kg, sc transfered via maternal milk after administration to pregnant mouse; type: functional; details: Betacoronavirus 1, sc, route subcutaneous
# Human coronavirus OC43 [13] = experiment: Antiviral activity against Human coronavirus OC43 infected in new born C57BL/6 mouse assessed as survival rate at 5 mg/kg, sc transfered via placenta after administration to pregnant mouse; type: functional; details: Betacoronavirus 1, sc, route subcutaneous; method in brief: as §1
# Human coronavirus OC43 [14] = experiment: Antiviral activity against Human coronavirus OC43 infected in new born C57BL/6 mouse assessed as survival rate at 5 mg/kg, sc transfered via maternal milk after administration to pregnant mouse; type: functional; details: Betacoronavirus 1, sc, route subcutaneous; method in brief: as §1
# Human coronavirus OC43 [15] = experiment: Antiviral activity against Human coronavirus OC43 infected in new born C57BL/6 mouse assessed as survival rate at 1 mg/kg, sc transfered via placenta after administration to pregnant mouse; type: functional; details: Betacoronavirus 1, sc, route subcutaneous; method in brief: as §1
# Human coronavirus OC43 [16] = experiment: Antiviral activity against Human coronavirus OC43 infected in new born C57BL/6 mouse assessed as survival rate at 1 mg/kg, sc transfered via maternal milk after administration to pregnant mouse; type: functional; details: Betacoronavirus 1, sc, route subcutaneous; method in brief: as §1
compound,measurement,setting,value
CCN(CC)CCCC(C)Nc1ccnc2cc(Cl)ccc12.O=P(O)(O)O.O=P(O)(O)O (stereo unspecified) [CHLOROQUINE PHOSPHATE],EC50,Human coronavirus OC43 [1],0.306 µM
same,CC50 at 96 h,[2],419 µM
same,selectivity ratio,[3],1370
same,fold change (FC),Human coronavirus OC43 [4],100
same,survival at 15 mg/kg,Human coronavirus OC43 [5],100%
same,survival at 15 mg/kg,Human coronavirus OC43 [6],97.4%
same,survival at 5 mg/kg,Human coronavirus OC43 [7],92.9%
same,survival at 5 mg/kg,Human coronavirus OC43 [8],83.3%
same,survival at 1 mg/kg,Human coronavirus OC43 [9],33.3%
same,survival at 1 mg/kg,Human coronavirus OC43 [10],0%
same,survival at 15 mg/kg,Human coronavirus OC43 [11],100%
same,survival at 15 mg/kg,Human coronavirus OC43 [12],97.4%
same,survival at 5 mg/kg,Human coronavirus OC43 [13],92.9%
same,survival at 5 mg/kg,Human coronavirus OC43 [14],83.3%
same,survival at 1 mg/kg,Human coronavirus OC43 [15],33.3%
same,survival at 1 mg/kg,Human coronavirus OC43 [16],0%
